EC50 data for 18 compounds are collected here from ChEMBL document CHEMBL1123861, “Antitumor agents. 89. Psychorubrin, a new cytotoxic naphthoquinone from Psychotria rubra and its structure-activity relationships” (1987).

Structures are written as SMILES. In brackets after ≈: the same amount, converted by molar mass.

This experiment has as its system KB. In words: Evaluated for cytotoxicity in the KB cell culture assay. It counts as functional. The following applies: Homo sapiens, read-out: ED50 (the source's name). Summed up: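 Cytotoxicity screen per NIH protocol. 10^4 tumor cells grown in MEM with 10% fetal calf serum; penicillin and streptomycin given on day 3. Drug tested at 0.1 to 20 µg/mL (N = 4). Viable cells counted by trypan blue exclusion and expressed as % of the 0.05% Tween 80-water control. ED50 estimated from a semi-log plot of concentration vs % viable cells.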

Turning to `Cc1cc2c(o1)-c1ccccc1C(=O)C2=O`, the EC50 came to 0.6 µg/mL (≈ 2.83 µM). For `CC(O)c1cc2c(o1)C(=O)c1ccccc1C2=O` (stereo not drawn) the value was 2 µg/mL (≈ 8.26 µM); for `O=C1C2=C(CC(O)OC2)C(=O)c2ccccc21` (stereo not drawn), 3 µg/mL (≈ 13 µM). On to `CC(=O)OC1CCC2=C(O1)C(=O)c1ccccc1C2=O` (stereo not drawn), for which the EC50 was 10 µg/mL (≈ 36.7 µM). On to `O=C1C2=C(OC(Cl)CC2)C(=O)c2ccccc21` (stereo not drawn), for which the EC50 amounted to 9.3 µg/mL (≈ 37.4 µM). For `O=C1C2=C(OC(O)CC2)C(=O)c2ccccc21` (stereo not drawn) the value was 20 µg/mL (≈ 86.9 µM); for `C=C/C=C1/C(=O)C(=O)c2ccccc2C1=O`, 0.4 µg/mL (≈ 1.88 µM); for `C/C=C/C1=C(O)C(=O)c2ccccc2C1=O`, 14 µg/mL (≈ 65.4 µM). On to `C/C=C/C1=C(OC(C)=O)C(=O)c2ccccc2C1=O`, for which the EC50 was found to be 5.1 µg/mL (≈ 19.9 µM). For `O=C1C2=C(OCC=C2)C(=O)c2ccccc21` the value was 0.4 µg/mL (≈ 1.88 µM); for `O=C1C2=C(OCCC2)C(=O)c2ccccc21`, 8 µg/mL (≈ 37.3 µM). For `CC(=O)OC1CC2=C(CO1)C(=O)c1ccccc1C2=O` (stereo not drawn) the value was 5 µg/mL (≈ 18.4 µM); for `C/C=C/C1=C(OC(=O)CC)C(=O)c2ccccc2C1=O`, 6.5 µg/mL (≈ 24 µM); for `C/C=C/C1=C(OC(=O)c2ccccc2)C(=O)c2ccccc2C1=O`, 5.1 µg/mL (≈ 16 µM). In the case of `Cc1cc2c(o1)C(=O)c1ccccc1C2=O` it was 0.3 µg/mL (≈ 1.41 µM). For `COC1CCC2=C(O1)C(=O)c1ccccc1C2=O` (stereo not drawn), the EC50 was 11 µg/mL (≈ 45 µM).

Take `CC(C)=CCC1=C(O)C(=O)c2ccccc2C1=O` [LAPACHOL]: the EC50 was 4.4 µg/mL (≈ 18.2 µM).

Consider `CC(=O)c1cc2c(o1)C(=O)c1ccccc1C2=O` [NAPABUCASIN], for which the EC50 worked out at 1 µg/mL (≈ 4.16 µM).
